Data published in ChEMBL document CHEMBL1833920, “Antimalarial activity of imidazo[2,1-a]isoindol-5-ol derivatives and related compounds” (Eur J Med Chem, 2011).

Key:
Plasmodium falciparum [1] = experiment: Antiplasmodial activity against chloroquine-sensitive Plasmodium falciparum 3D7 infected in human O positive erythrocytes after 48 hrs by SYBR green-I based fluorescence assay; format: functional, organism-based; details: 3D7, 48 h
Method in brief: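 3D7 was cultured at 37 °C, 5% CO₂, in O+ human erythrocytes at 5% hematocrit, in RPMI 1640 with 2% human serum, 0.2% NaHCO₃, 0.5% Albumax II, hypoxanthine and gentamicin. Cultures were sorbitol-synchronized (mostly late rings/early trophozoites). Drugs from DMSO stocks were serially diluted in triplicate wells (final DMSO ≤0.001%) and incubated 48 h. Read-out was SYBR Green I in lysis buffer, 1 h dark RT, ex 485/em 530 nm. EC₅₀ was taken as 50% fluorescence reduction, as the mean of triplicate experiments.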

Plasmodium falciparum [2] = experiment: Ratio of chloroquine IC50 to Compound IC50 for chloroquine-sensitive Plasmodium falciparum 3D7; format: functional
[3] = Intestinal absorption in human; format: ADME, organism-based; details: in vivo, read-out: HIA
[4] = Plasma protein binding in human; format: ADME, organism-based
Mus musculus = experiment: Toxicity in Plasmodium berghei NK65 infected in Swiss mouse assessed as mouse mortality at 50 mg/kg, ip administered 2 hrs postinfection daily for 4 days measured on day 5; format: organism-based; design: dose 50 mg/kg, route intraperitoneal; details: in vivo
Method in brief: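 Swiss male mice (20 ± 2 g) were infected on day 0 with 10⁷ parasitized cells and kept in groups of five. Compound was given i.p. at 50 mg/kg/day, starting 2 h after infection on day 0 and continuing through day 3. Untreated (blank) and chloroquine (5 mg/kg/day) groups served as controls.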

Plasmodium berghei [5] = experiment: Antimalarial activity against Plasmodium berghei NK65 infected in Swiss mouse assessed as inhibition of parasitemia at 25 mg/kg, ip administered 2 hrs postinfection daily for 4 days measured on day 5; format: functional; details: route intraperitoneal
Method in brief: (§1)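 Swiss male mice (20 ± 2 g) were infected on day 0 with 10⁷ parasitized cells, in groups of five. Dosing was i.p. at 50 or 25 mg/kg/day from day 0 (2 h post-infection) to day 3. Parasitemia on day 4 was counted from Giemsa-stained tail thin smears (≥9000 RBC, 1000×). Results were compared with untreated and CQ 5 mg/kg/day controls, and % inhibition was calculated relative to untreated parasitemia.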

Plasmodium berghei [6] = experiment: Antimalarial activity against Plasmodium berghei NK65 infected in Swiss mouse assessed as inhibition of parasitemia at 50 mg/kg, ip administered 2 hrs postinfection daily for 4 days measured on day 5; format: functional; details: route intraperitoneal; method in brief: as §1
[7] = Cytotoxicity against african green monkey CV1 cells; format: cell-based, CV-1; details: chlorocebus aethiops

IC50 (Plasmodium falciparum [1]) [µM] | Fa [3] [%] | fraction unbound [4] | Structure (SMILES) | Ratio IC50 (Plasmodium falciparum [2]) | Activity (Mus musculus) | inhibition in vivo at 25 mg/kg (Plasmodium berghei [5]) [%] | inhibition in vivo at 50 mg/kg (Plasmodium berghei [6]) [%] | CC50 [7] [µM]
> 35 | – | – | Oc1ccc(CC2(O)c3ccccc3C3=NCCN32)cc1Cl (stereo unspecified) | <1 | – | – | – | –
2.2 | > 95 | > 0.1 | OC1(Cc2ccc3c(c2)OCO3)c2ccccc2C2=NCCN21 (stereo unspecified) | <1 | – | – | 53 | > 32
13.5 | – | – | Cn1c(CC2(O)c3ccccc3C3=NCCN32)cc2ccccc21 (stereo unspecified) | <1 | – | – | – | –
37.8 | – | – | OC1(Cc2ccccc2)c2ccccc2C2=NCCN21 (stereo unspecified) | <1 | – | – | – | –
– | > 95 | > 0.1 | OC1(Cc2ccc(Cl)cc2)c2ccccc2C2=NCCN21 (stereo unspecified) | 8.3 | – | – | 7 | > 16
0.24 | > 95 | > 0.1 | COc1ccc(CC2(O)c3ccccc3C3=NCCN32)cc1 (stereo unspecified) | 4.2 | – | – | 23 | –
0.06 | > 95 | > 0.1 | CSc1ccc(CC2(O)c3ccccc3C3=NCCN32)cc1 (stereo unspecified) | 16.7 | – | – | 84 | > 24
16.3 | – | – | OC1(Cc2cccc3ccccc23)c2ccccc2C2=NCCN21 (stereo unspecified) | <1 | – | – | – | > 15
6.6 | – | – | OC1(Cc2ccsc2)c2ccccc2C2=NCCN21 (stereo unspecified) | <1 | – | – | – | –
> 35 | – | – | Oc1ccc(CC2(O)c3ccccc3C3=NCCN32)cc1 (stereo unspecified) | <1 | – | – | – | –
8.36 | – | – | COc1cccc(CC2(O)c3ccccc3C3=NCCN32)c1 (stereo unspecified) | <1 | – | – | – | –
4.2 | – | – | OC1(Cc2ccc(F)cc2)c2ccccc2C2=NCCN21 (stereo unspecified) | <1 | – | – | – | –
15.2 | – | – | OC1(Cc2ccccc2Cl)c2ccccc2C2=NCCN21 (stereo unspecified) | <1 | – | – | – | –
> 35 | – | – | COc1ccccc1CC1(O)c2ccccc2C2=NCCN21 (stereo unspecified) | <1 | – | – | – | –
19.6 | – | – | OC1(Cc2cccs2)c2ccccc2C2=NCCN21 (stereo unspecified) | <1 | – | – | – | –

More lines, now with the values behind:

Structure (SMILES) | IC50 (Plasmodium falciparum [1]) [µM] | Fa [3] [%] | fraction unbound [4] | Ratio IC50 (Plasmodium falciparum [2]) | Activity (Mus musculus) | inhibition in vivo at 25 mg/kg (Plasmodium berghei [5]) [%] | inhibition in vivo at 50 mg/kg (Plasmodium berghei [6]) [%] | CC50 [7] [µM]
OC1(Cc2ccc3ccccc3c2)c2ccccc2C2=NCCN21 (stereo unspecified) | 0.06 | > 95 | > 0.1 | 16.7 | Toxic | 87 | – | –
COc1cc(CC2(O)c3ccccc3C3=NCCN32)cc(OC)c1OC (stereo unspecified) | 1.49 | > 95 | > 0.1 | <1 | – | – | < 5 | –
CSc1ccc(CC2(O)c3ccccc3-c3nc4cc(C)ccc4n32)cc1 (stereo unspecified) | 15.6 | – | – | <1 | – | – | – | –
OC1(Cc2cc(F)cc(F)c2)c2ccccc2C2=NCCN21 (stereo unspecified) | > 35 | – | – | <1 | – | – | – | –
OC1(Cc2ccc(Cl)cc2Cl)c2ccccc2C2=NCCN21 (stereo unspecified) | 8.8 | – | – | <1 | – | – | – | –
OC1(Cc2ccc(Cl)c(Cl)c2)c2ccccc2C2=NCCN21 (stereo unspecified) | 0.3 | > 95 | > 0.1 | 3.3 | Toxic | 19 | – | –
COc1ccc(CC2(O)c3ccccc3C3=NCCN32)cc1OC (stereo unspecified) | 27.6 | – | – | <1 | – | – | – | > 30
CSc1ccc(C=C2c3ccccc3C(=O)N2c2cc(Cl)ccc2N)cc1 (mixture of isomers) | 13.9 | – | – | <1 | – | – | – | –
Nc1ccc(Cl)cc1N1C(=O)c2ccccc2C1=Cc1ccc2ccccc2c1 (mixture of isomers) | 10 | – | – | <1 | – | – | – | –
OC1(Cc2ccc3ccccc3c2)c2ccccc2-c2nc3ccccc3n21 (stereo unspecified) | > 30 | – | – | <1 | – | – | – | –
CSc1ccc(CC2(O)c3ccccc3-c3nc4ccccc4n32)cc1 (stereo unspecified) | > 27 | – | – | <1 | – | – | – | –
OC1(Cc2ccc(F)cc2F)c2ccccc2C2=NCCN21 (stereo unspecified) | 33.3 | – | – | <1 | – | – | – | –
